Results on 8 compounds are retold here after ChEMBL document CHEMBL3576820, “Discovery of benzimidazole oxazolidinediones as novel and selective nonsteroidal mineralocorticoid receptor antagonists” (ACS Med Chem Lett, 2015).

The source made the active and inactive calls. The calls are words filed in the database; no cut-off is given here.

Data set [1] addresses T1, Estrogen receptor (Homo sapiens) (UniProt P03372).
T1 sequence (whole entry): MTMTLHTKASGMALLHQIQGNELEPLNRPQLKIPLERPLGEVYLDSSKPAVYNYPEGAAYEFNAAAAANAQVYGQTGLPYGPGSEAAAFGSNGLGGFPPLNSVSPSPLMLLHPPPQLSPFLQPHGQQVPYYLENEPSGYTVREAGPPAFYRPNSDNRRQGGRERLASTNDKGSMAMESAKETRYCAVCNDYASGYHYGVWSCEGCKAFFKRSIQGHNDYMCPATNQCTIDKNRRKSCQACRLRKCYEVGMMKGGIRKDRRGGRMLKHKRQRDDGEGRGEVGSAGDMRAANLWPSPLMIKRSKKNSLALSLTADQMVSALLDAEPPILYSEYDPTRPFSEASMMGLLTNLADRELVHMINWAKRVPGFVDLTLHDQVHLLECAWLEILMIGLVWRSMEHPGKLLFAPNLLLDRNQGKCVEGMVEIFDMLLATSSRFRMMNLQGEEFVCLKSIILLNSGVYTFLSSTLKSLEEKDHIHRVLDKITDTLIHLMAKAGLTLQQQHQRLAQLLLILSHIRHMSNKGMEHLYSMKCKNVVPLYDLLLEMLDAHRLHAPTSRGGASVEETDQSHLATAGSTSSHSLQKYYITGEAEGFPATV
Description: Agonist activity at human estrogen receptor alpha by cell-based assay.

For data set [2], the target named is T2, Progesterone receptor (Homo sapiens) (UniProt P06401).
T2 sequence (whole entry): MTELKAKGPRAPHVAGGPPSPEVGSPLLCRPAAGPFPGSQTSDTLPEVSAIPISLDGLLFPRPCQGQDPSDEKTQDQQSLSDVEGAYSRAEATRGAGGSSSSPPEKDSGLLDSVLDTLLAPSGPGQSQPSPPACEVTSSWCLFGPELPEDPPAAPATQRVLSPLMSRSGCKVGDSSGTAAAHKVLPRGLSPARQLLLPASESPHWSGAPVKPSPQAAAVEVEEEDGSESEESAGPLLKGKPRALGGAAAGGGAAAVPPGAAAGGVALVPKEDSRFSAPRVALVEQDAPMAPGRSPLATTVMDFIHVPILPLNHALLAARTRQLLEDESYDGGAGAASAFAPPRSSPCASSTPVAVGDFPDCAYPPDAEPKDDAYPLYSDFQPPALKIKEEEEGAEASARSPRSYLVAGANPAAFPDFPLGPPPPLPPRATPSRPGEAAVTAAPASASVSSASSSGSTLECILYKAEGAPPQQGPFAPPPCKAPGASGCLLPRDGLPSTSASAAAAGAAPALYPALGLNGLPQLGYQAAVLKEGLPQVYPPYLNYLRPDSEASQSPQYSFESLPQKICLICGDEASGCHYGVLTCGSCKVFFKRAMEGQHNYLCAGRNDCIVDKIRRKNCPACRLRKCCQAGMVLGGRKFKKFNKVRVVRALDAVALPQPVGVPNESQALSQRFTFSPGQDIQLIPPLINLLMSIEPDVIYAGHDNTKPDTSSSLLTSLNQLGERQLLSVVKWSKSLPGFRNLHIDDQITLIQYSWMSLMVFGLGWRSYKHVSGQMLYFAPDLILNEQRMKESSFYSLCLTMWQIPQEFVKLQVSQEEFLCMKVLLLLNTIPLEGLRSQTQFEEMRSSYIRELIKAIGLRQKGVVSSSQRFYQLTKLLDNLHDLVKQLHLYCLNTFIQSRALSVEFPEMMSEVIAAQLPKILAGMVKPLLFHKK
Description: Agonist activity at human progesterone receptor beta by cell-based assay.

The target in data set [3] is T3, Mineralocorticoid receptor (Homo sapiens) (UniProt P08235).
T3 sequence (whole entry): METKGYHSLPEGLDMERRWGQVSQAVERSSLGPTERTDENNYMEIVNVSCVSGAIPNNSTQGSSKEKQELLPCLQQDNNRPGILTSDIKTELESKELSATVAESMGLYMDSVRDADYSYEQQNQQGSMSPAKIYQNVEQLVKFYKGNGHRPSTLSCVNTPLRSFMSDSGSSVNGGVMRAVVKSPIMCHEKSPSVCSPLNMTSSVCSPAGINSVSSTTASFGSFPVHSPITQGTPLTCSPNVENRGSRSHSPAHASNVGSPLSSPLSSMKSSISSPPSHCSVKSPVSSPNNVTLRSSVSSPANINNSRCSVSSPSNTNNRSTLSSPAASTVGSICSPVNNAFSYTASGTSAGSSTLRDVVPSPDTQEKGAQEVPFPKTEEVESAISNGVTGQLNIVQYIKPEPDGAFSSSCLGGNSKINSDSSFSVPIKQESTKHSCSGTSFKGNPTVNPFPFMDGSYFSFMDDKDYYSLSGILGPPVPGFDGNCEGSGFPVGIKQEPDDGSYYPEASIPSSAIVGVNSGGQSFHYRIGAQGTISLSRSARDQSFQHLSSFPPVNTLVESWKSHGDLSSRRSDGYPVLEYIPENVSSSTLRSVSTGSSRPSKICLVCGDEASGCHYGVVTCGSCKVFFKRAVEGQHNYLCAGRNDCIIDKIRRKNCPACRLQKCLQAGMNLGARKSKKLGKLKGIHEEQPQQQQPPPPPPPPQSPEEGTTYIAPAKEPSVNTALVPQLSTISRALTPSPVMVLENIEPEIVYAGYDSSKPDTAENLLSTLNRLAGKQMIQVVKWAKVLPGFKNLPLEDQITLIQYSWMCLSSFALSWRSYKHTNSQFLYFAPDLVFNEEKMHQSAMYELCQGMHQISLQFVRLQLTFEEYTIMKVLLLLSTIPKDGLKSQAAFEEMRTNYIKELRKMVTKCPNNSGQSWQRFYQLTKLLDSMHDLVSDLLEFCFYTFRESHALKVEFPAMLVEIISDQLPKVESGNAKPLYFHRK
Description: Agonist activity at human mineralocorticoid receptor by cell-based assay.

The subject of data set [4] is Rattus norvegicus. Description: Natriuretic activity in WKY rat at 30 to 100 mg/kg, po measured over 6 hrs. In kind it is functional, organism-based.
Data set [5] deals with T4, Mineralocorticoid receptor (Homo sapiens, UniProt P08235).
T4 sequence (P08235 whole entry): T3 sequence (whole entry)
Description: Antagonist activity at human mineralocorticoid receptor overexpressed in CHOK1 cells assessed as inhibition of aldosterone-induced protein interaction with coactivator peptide after 6 hrs by luminescence assay. Format: cell-based, CHO-K1.

Data set [6] can be described thus: Metabolic stability in human liver microsomes assessed as compound remaining at 1 uM after 0.5 hrs. Format: ADME. As to conditions: read-out: Stability.
Data set [7] can be described thus: Metabolic stability in rat liver microsomes assessed as compound remaining at 1 uM after 0.5 hrs. Format: ADME. The settings on record: read-out: Stability.
Data set [8] can be described thus: Oral bioavailability in Wistar han rat at 2 mg/kg. As to conditions: in vivo. Format: ADME, organism-based. In short, it runs like this: (§1)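 Wistar Han rats. IV dose 1 mg/kg in DMSO/PEG200/water (10:60:30), n=2. Oral dose 2 mg/kg in imwitor/tween (1:1) by gavage, n=3. Values are averages. Derived: F%, plasma clearance, Vdss, terminal half-life and oral AUC normalized to dose.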

Data set [9] is described as follows: Plasma clearance in Wistar han rat at 2 mg/kg, po and 1 mg/kg, iv. In kind it is ADME, organism-based. The procedure, abridged:
as §1

Data set [10] in a line: Volume of distribution at steady state in Wistar han rat at 2 mg/kg, po and 1 mg/kg, iv. Format: ADME, organism-based. As to conditions: in vivo, read-out: Vdss. The procedure, abridged:
as §1

Data set [11] can be described thus: Terminal half life in Wistar han rat at 2 mg/kg, po and 1 mg/kg, iv. As to conditions: in vivo, read-out: beta t1/2 (converted). Format: ADME, organism-based. The procedure, abridged: as §1
The test system of data set [12] is Rattus norvegicus. Description: Dose normalized AUC in Wistar han rat at 2 mg/kg, po. Format: ADME, organism-based. The settings on record: in vivo. The procedure, abridged: as §1
A short description of data set [13]: Fraction unbound in 10% human plasma. In kind it is ADME, cell-free. As to conditions: 10% plasma. The procedure, abridged:
(§2)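 Free fraction measured in the presence of 10% plasma (human or rat), taken as correlating with the free fraction in whole plasma.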

The nature of data set [14]: Fraction unbound in 10% rat plasma. Format: ADME, cell-free. The settings on record: 10% plasma. In short, it runs like this: as §2
A short description of data set [15]: Plasma protein binding in human. Format: ADME, cell-free. The settings on record: read-out: PPB.
The nature of data set [16]: Plasma protein binding in rat. In kind it is ADME, cell-free. The settings on record: read-out: PPB.

In the case of `CC(=O)S[C@@H]1CC2=CC(=O)CC[C@]2(C)[C@H]2CC[C@@]3(C)[C@@H](CC[C@@]34CCC(=O)O4)[C@H]12`, the result in [1], in data set [2] and in data set [3] was inactive. Also, in the data set on Rattus norvegicus [4], the outcome was Active.
As for `C[C@H](c1ccc(F)cc1)N1C(=O)O[C@](Cc2ccccc2)(c2nc3cc(-c4cnn(C)c4)ccc3[nH]2)C1=O`, the half-maximal inhibitory concentration (IC50) in [5] is 0.033 µM. Further, the figures for the remaining at 0.5 h, 1 µM in data set [6] and in data set [7] were 72% and 26%, respectively. The result in [1], in data set [2] and in [3] was inactive.
As for `C[C@H](c1ccc(F)cc1)N1C(=O)O[C@](Cc2ccccc2)(c2nc3cc(-c4cccnc4Cl)ccc3[nH]2)C1=O`, the IC50 in data set [5] was found to be 0.064 µM. In addition, the remaining at 0.5 h, 1 µM in [6] worked out at 64%; in data set [7], 25%. For the same compound, the outcome in data set [1], in data set [2] and in [3] was inactive.
Take `C[C@H](c1ccc(F)cc1)N1C(=O)O[C@](Cc2ccccc2)(c2nc3c(C(F)(F)F)cccc3[nH]2)C1=O`: the IC50 in data set [5] came to 0.15 µM. Besides, the remaining at 0.5 h, 1 µM in data set [6] turned out to be 77%; in data set [7] it was 51%. Besides, the outcome in [1], in [2] and in data set [3] was inactive. The bioavailability in [8] stood at 44%. The same compound yielded a clearance in data set [9] of 23 mL/min/kg. Moreover, in data set [10], the Vd turned out to be 3.4 L/kg. Besides, in data set [11], the half-life is 2.4 h. The AUC/dose with Rattus norvegicus [12] amounted to 0.067 µM·kg·h/mg. For the same compound, the fraction unbound in data set [13] was 0.002; in data set [14] it was 0.005; in data set [15], under 0.01; in [16], under 0.01.
In the case of `C[C@H](c1ccc(F)cc1)N1C(=O)O[C@](Cc2ccccc2)(c2nc3cc(OC(F)(F)F)ccc3[nH]2)C1=O`, the IC50 in [5] was found to be 0.18 µM. Moreover, the remaining at 0.5 h, 1 µM in [6] was determined as 105%; in data set [7], 22%. Further, the outcome in data set [1], in data set [2] and in [3] was inactive.
For the compound `C[C@H](c1ccc(F)cc1)N1C(=O)O[C@](Cc2ccccc2)(c2nc3c(-c4cc[nH]n4)cccc3[nH]2)C1=O`, the IC50 in [5] amounted to 1.6 µM. The remaining at 0.5 h, 1 µM in data set [6] worked out at 25%; in data set [7], 4%. Besides, the result in [1], in data set [2] and in [3] was inactive.
As for `C[C@H](c1ccc(F)cc1)N1C(=O)O[C@](Cc2ccccc2)(c2nc3c(-c4cnn(C)c4)cccc3[nH]2)C1=O`, the 50% inhibitory concentration (IC50) in data set [5] was 0.15 µM. Further, the remaining at 0.5 h, 1 µM in [6] was found to be 54%; in [7], 18%. Further, the result in [1], in [2] and in [3] was inactive.
Turning to `CC(=O)Nc1cccc2[nH]c([C@@]3(Cc4ccccc4)OC(=O)N([C@H](C)c4ccc(F)cc4)C3=O)nc12`, in [5], the IC50 came out at 1.1 µM. For the same compound, the remaining at 0.5 h, 1 µM in [6] is 89%; in data set [7], 41%. Besides, the result in data set [1], in [2] and in [3] was inactive.
